Calls of active or inactive are those of the source. No cut-off for these calls is given here.
How the values were obtained:
[1] = system: Mus musculus; assay: Tested in vivo for inhibition at a dose of 40 mg/kg, p.o. in oral mouse assay; Not active; type: functional, organism-based; parameters: dose 40 mg/kg
How it was run: (§1)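 Mice (22.5–27.5 g, six per group) received compound orally as a suspension in 5% emulphor. After 30 min they were given [5-³H]-mevalonolactone sc (0.5 μCi/animal) and were killed 30 min later. Livers were saponified and extracted with petroleum ether, and nonsaponifiable dpm was counted. Inhibition was calculated against incorporation in control animals.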

[2] = system: Mus musculus; assay: Tested in vivo for inhibition at a dose of 24 mg/kg, p.o. in oral mouse assay; type: functional; how it was run: as §1
[3] = system: Mus musculus; assay: Effective dose required for 50 percent inhibition of mouse liver squalene synthase at a dose of 40 mg/kg, po
[4] = system: Mus musculus; assay: Tested in vivo for inhibition at a dose of 40 mg/kg, p.o. in oral mouse assay; type: functional; how it was run: as §1

## C=C(CCC12OC(C(=O)OCCC(C)C)C(O)(C(=O)O)C(C(=O)OC)(O1)[C@@H](OC(=O)/C=C/[C@@H](C)C[C@@H](C)CC)[C@H]2O)C(OC(C)=O)[C@H](C)Cc1ccccc1 (some centres undefined)
[1]
  inhibition: inactive

## C=C(CCC12OC(C(=O)OCc3ccccc3)C(O)(C(=O)O)C(C(=O)O)(O1)[C@@H](OC(=O)/C=C/[C@@H](C)C[C@@H](C)CC)[C@H]2O)C(OC(C)=O)[C@H](C)Cc1ccccc1 (some centres undefined)
[2]
  inhibition in vivo at 24 mg/kg: 36%

## C=C(CCC12OC(C(=O)OC)C(O)(C(=O)O)C(C(=O)O)(O1)[C@@H](OC(=O)/C=C/[C@@H](C)C[C@@H](C)CC)[C@H]2O)C(OC(C)=O)[C@H](C)Cc1ccccc1 (some centres undefined)
[2]
  inhibition in vivo at 24 mg/kg: 32%

## C=C(CCC12OC(C(=O)OCCC(C)C)C(O)(C(=O)OC)C(C(=O)O)(O1)[C@@H](OC(=O)/C=C/[C@@H](C)C[C@@H](C)CC)[C@H]2O)C(OC(C)=O)[C@H](C)Cc1ccccc1 (some centres undefined)
[3]
  ED50: 18 mg/kg

## C=C(CCC12OC(C(=O)O)C(O)(C(=O)OC)C(C(=O)OC)(O1)[C@@H](OC(=O)/C=C/[C@@H](C)C[C@@H](C)CC)[C@H]2O)C(OC(C)=O)[C@H](C)Cc1ccccc1 (some centres undefined)
[1]
  inhibition: inactive

## C=C(CCC12OC(C(=O)O)C(O)(C(=O)O)C(C(=O)O)(O1)[C@@H](OC(=O)/C=C/[C@@H](C)C[C@@H](C)CC)[C@H]2O)C(OC(C)=O)[C@H](C)Cc1ccccc1 (some centres undefined)
[4]
  inhibition in vivo at 40 mg/kg: 11%

## C=C(CCC12OC(C(=O)O)C(O)(C(=O)OC)C(C(=O)O)(O1)[C@@H](OC(=O)/C=C/[C@@H](C)C[C@@H](C)CC)[C@H]2O)C(OC(C)=O)[C@H](C)Cc1ccccc1 (some centres undefined)
[4]
  inhibition in vivo at 40 mg/kg: 43%

## C=C(CCC12OC(C(=O)OCCC(C)C)C(O)(C(=O)O)C(C(=O)O)(O1)[C@@H](OC(=O)/C=C/[C@@H](C)C[C@@H](C)CC)[C@H]2O)C(OC(C)=O)[C@H](C)Cc1ccccc1 (some centres undefined)
[4]
  inhibition in vivo at 40 mg/kg: 62%

## C=C(CCC12OC(C(=O)O)C(O)(C(=O)O)C(C(=O)OC)(O1)[C@@H](OC(=O)/C=C/[C@@H](C)C[C@@H](C)CC)[C@H]2O)C(OC(C)=O)[C@H](C)Cc1ccccc1 (some centres undefined)
[1]
  inhibition: inactive

Reference: ChEMBL document CHEMBL1127322, “Selective protection and relative importance of the carboxylic acid groups of zaragozic acid A for squalene synthase inhibition” (J Med Chem, 1994)
